The values that follow come from ChEMBL document CHEMBL2177045, “Chemical subtleties in small-molecule modulation of peptide receptor function: the case of CXCR3 biaryl-type ligands” (J Med Chem, 2012).

In assay [1] the target is T1, C-X-C chemokine receptor type 3 (Homo sapiens, UniProt P49682).
T1 sequence (P49682 whole entry): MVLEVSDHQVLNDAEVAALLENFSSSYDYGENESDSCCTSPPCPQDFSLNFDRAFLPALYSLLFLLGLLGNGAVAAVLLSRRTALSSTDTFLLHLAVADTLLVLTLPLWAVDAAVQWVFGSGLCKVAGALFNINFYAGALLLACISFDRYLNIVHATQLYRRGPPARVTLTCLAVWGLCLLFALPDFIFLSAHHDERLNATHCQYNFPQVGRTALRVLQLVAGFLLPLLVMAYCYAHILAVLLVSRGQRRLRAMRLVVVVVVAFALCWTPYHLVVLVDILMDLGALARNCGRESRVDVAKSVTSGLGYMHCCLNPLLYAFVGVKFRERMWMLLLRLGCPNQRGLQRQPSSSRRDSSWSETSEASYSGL
Nature of the assay: Displacement of [125I]CXCL10 from CXCR3 expressed in HEK293 cells. It is filed as cell-based. The method in brief: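 Competition binding against [125I]CXCL10 using membranes from HEK293 cells stably expressing CXCR3. Affinities reported as pKi; mean ± SEM of at least three independent experiments.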
Background: Loss of bound radioactivity is the signal in a displacement assay; it reports binding, not function.

For assay [2], the target named is T2, C-X-C chemokine receptor type 3 (Homo sapiens) (UniProt P49682).
T2 sequence (whole entry): T1 sequence (P49682 whole entry)
Briefly: Agonist activity at CXCR3 expressed in HEK293 cells by [35S]GTPgamma binding assay relative to CXCL11. The assay is classed as functional, cell-based. In short, it runs like this: (§1)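 Membranes (5 μg/well) from HEK293 cells stably expressing CXCR3, incubated with CXCL11 or ligands. Buffer 50 mM HEPES, 10 mM MgCl2, 100 mM NaCl, pH 7.2, with 3 μM GDP and 300 pM [35S]GTPγS, 1 h at room temperature. Filtered on GF/B, incorporated label counted. Response normalized to CXCL11 (α = 1) to give relative efficacy; mean ± SEM of ≥3 independent experiments.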

In assay [3] the target is T1, C-X-C chemokine receptor type 3. Briefly: Agonist activity at CXCR3 expressed in HEK293 cells by [35S]GTPgamma binding assay. The assay is classed as functional, cell-based. The method in brief: as §1
In assay [4] the target is T2, C-X-C chemokine receptor type 3 (Homo sapiens). Briefly: Agonist activity at CXCR3 expressed in HEK293 cells in presence of CXCR3 antagonist (R)-N-(1-(3-(4-ethoxyphenyl)-4-oxo-3,4-dihydropyrido[2,3-d]pyrimidin-2-yl)ethyl)-2-(4-fluoro-3-(trifluoromethyl)phenyl)-N-(pyridin-3-ylmethyl)acetamide by [35S]GTPgamma binding assay. The assay is classed as functional, cell-based. In short, it runs like this:
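[35S]GTPγS incorporation on membranes (5 μg/well) of HEK293 cells stably expressing CXCR3. Buffer 50 mM HEPES, 10 mM MgCl2, 100 mM NaCl, pH 7.2, 3 μM GDP, 300 pM [35S]GTPγS, 1 h at room temperature. In antagonist mode, antagonist added 30 min before [35S]GTPγS. Read by filtration and counting.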

For assay [5] the target is unchanged. Nature of the assay: Agonist activity at CXCR3 expressed in HEK293 cells by CRE-luciferase reporter gene assay. The assay is classed as functional, cell-based. In short, it runs like this: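 HEK293 cells stably expressing CXCR3, transfected with a CRE-luciferase reporter plasmid. Medium swapped for serum-free medium with 0.05% BSA plus ligands for 5 h. Then replaced by luciferin substrate solution (Tris-phosphate pH 7.8, glycerol, Triton X-100, DTT, MgCl2, 825 μM ATP, beetle luciferin) and luminescence read.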
For orientation: In a reporter assay the amount or activity of a reporter protein is the signal.

The source made the active and inactive calls. The rule behind the calls is not given here.

The term Ki denotes a dissociation constant, usually derived from enzyme kinetics or from competition with a known ligand. A low value points to higher affinity. Take `CC1(C)[C@@H]2CC=C(C[N+](C)(C)Cc3ccc(-c4cccc(Cl)c4)cc3)[C@H]1C2`: the affinity in assay [1], expressed as Ki, was 316 nM. For the same compound, the Ratio in assay [2] worked out at 0.05.

With `CC1(C)[C@H]2CC=C(C[N+](C)(C)Cc3ccc(-c4ccccc4)cc3)[C@@H]1C2`, the affinity in assay [1] corresponds to a Ki of 631 nM. For the same compound, the Ratio in assay [2] amounted to 0.11.

Take `CC1(C)[C@H]2CC=C(C[N+](C)(C)Cc3ccc(Cl)cc3)[C@@H]1C2`: the Ratio in assay [2] turned out to be 0.02.

In general, EC50 refers to the concentration needed to bring the measured effect to its halfway point. A lower EC50 goes with greater potency. In turn, `CC1(C)[C@H]2CC=C(C[N+](C)(C)Cc3ccc(-c4c(Cl)cccc4Cl)cc3)[C@@H]1C2` showed a Ki in assay [1] of 398 nM. In addition, the Ratio in assay [2] was 0.42. Besides, the EC50 in assay [3] is 2000 nM.

As to `CC1(C)[C@@H]2CC=C(C[N+](C)(C)Cc3ccc(-c4ccccc4I)cc3)[C@H]1C2`, the Ki in assay [1] is 50.1 nM. Also, the Ratio in assay [2] is 0.98. In assay [3], the EC50 is 631 nM.

`CCOc1ccc(-n2c([C@@H](C)N(Cc3cccnc3)C(=O)Cc3ccc(F)c(C(F)(F)F)c3)nc3ncccc3c2=O)cc1` gave a Ki in assay [1] of 10 nM. Besides, in assay [2], the Ratio turned out to be 0.

As for `CC1(C)[C@H]2CC=C(C[N+](C)(C)Cc3ccc(-c4ccccc4I)cc3)[C@@H]1C2`, in assay [4], the outcome was inactive. In assay [1], this compound had an inhibition constant Ki of 63.1 nM. Besides, the outcome in assay [5] was Active. Besides, the Ratio in assay [2] came to 0.99. This compound also showed a concentration for a half-maximal effect (EC50) in assay [3] of 1000 nM.

`CC1(C)[C@H]2CC=C(C[N+](C)(C)Cc3ccc(-c4cccc(Cl)c4Cl)cc3)[C@@H]1C2` had a Ki in assay [1] of 398 nM. Besides, the Ratio in assay [2] was 0.31. For the same compound, in assay [3], the concentration for a half-maximal effect (EC50) is 631 nM.

`CC1(C)[C@H]2CC=C(C[N+](C)(C)Cc3ccc(-c4ccccc4Br)cc3)[C@@H]1C2`: the Ki in assay [1] is 63.1 nM. In addition, the Ratio in assay [2] amounted to 0.95. In assay [3], this compound gave an EC50 of 794 nM.

As to `CC1(C)[C@H]2CC=C(C[N+](C)(C)Cc3ccc(-c4ccccc4F)cc3)[C@@H]1C2`, the Ki in assay [1] is 501 nM. In assay [2], the Ratio was 0.2. The compound also showed a 50% effective concentration (EC50) in assay [3] of 1260 nM.

The compound `CC1(C)[C@H]2CC(C[N+](C)(C)Cc3ccc(-c4ccccc4I)cc3)=C[C@@H]1C2` showed a Ki in assay [1] of 200 nM. For the same compound, the Ratio in assay [2] was determined as 1.05. Further, in assay [3], the concentration for a half-maximal effect (EC50) is 1580 nM.

Take `COc1ccccc1-c1ccc(C[N+](C)(C)CC2=CC[C@H]3C[C@@H]2C3(C)C)cc1`: in assay [1], the inhibition constant Ki is 158 nM. Also, in assay [2], the Ratio was 0.36. The compound also showed an EC50 in assay [3] of 12600 nM.

Consider `CC1(C)[C@H]2CC=C(C[N+](C)(C)Cc3ccc(-c4ccccc4)c(Cl)c3)[C@@H]1C2`, for which, in assay [1], the affinity corresponds to a Ki of 631 nM. In assay [2], the Ratio worked out at 0.06.

With `CC1(C)[C@H]2CC(C[N+](C)(C)Cc3ccc(-c4cccc(Cl)c4)cc3)=C[C@@H]1C2`, the Ki in assay [1] is 501 nM. Moreover, the Ratio in assay [2] is 0.07.

On to `CC1(C)[C@H]2CC=C(C[N+](C)(C)Cc3ccc(-c4ccccc4Cl)cc3)[C@@H]1C2`, for which the outcome in assay [4] was inactive. In assay [1], this compound showed a Ki of 100 nM. The Ratio in assay [2] was 0.73. For the same compound, the EC50 in assay [3] is 1580 nM.

`Cc1cccc(C)c1-c1ccc(C[N+](C)(C)CC2=CC[C@H]3C[C@@H]2C3(C)C)cc1`: the Ki in assay [1] is 1000 nM. For the same compound, the Ratio in assay [2] is 0.19. Also, the EC50 in assay [3] is 7940 nM.

`Cc1ccccc1-c1ccc(C[N+](C)(C)CC2=CC[C@H]3C[C@@H]2C3(C)C)cc1` showed a Ki in assay [1] of 158 nM. The Ratio in assay [2] was determined as 0.2. The compound also showed a 50% effective concentration (EC50) in assay [3] of 1260 nM.

In turn, `CC1(C)[C@H]2CC=C(C[N+](C)(C)Cc3ccc4c(c3)Cc3ccccc3-4)[C@@H]1C2` had a Ki in assay [1] of 398 nM. Besides, in assay [2], the Ratio is 0.03.

In assay [1], `NCCCC[C@H](NC(=O)[C@@H]1Cc2ccccc2CN1C(=O)CCC(=O)c1ccccc1)C(=O)NCC(c1ccccc1)c1ccccc1` gave a Ki of 39.8 nM. The Ratio in assay [2] was 0.96.

Take `CC1(C)[C@H]2CC=C(C[N+](C)(C)Cc3ccc(-c4cc(Cl)ccc4Cl)cc3)[C@@H]1C2`: the affinity in assay [1], expressed as Ki, was 251 nM. Further, the outcome in assay [5] was Active. Besides, the Ratio in assay [2] was 0.64. For the same compound, the midpoint of the response in assay [3], the EC50, lay at 5010 nM.

Consider `CC1(C)[C@H]2CC=C(C[N+](C)(C)Cc3ccc(-c4cccc(Cl)c4)cc3)[C@@H]1C2`, for which, in assay [1], the affinity, expressed as Ki, was 251 nM. The result in assay [5] was inactive. Moreover, in assay [2], the Ratio turned out to be 0.05.

Compound `CC1(C)[C@H]2CC[C@@H](C[N+](C)(C)Cc3ccc(-c4ccccc4I)cc3)[C@@H]1C2` gave a Ki in assay [1] of 100 nM. The Ratio in assay [2] is 0.83. In assay [3], the midpoint of the response, the EC50, lay at 1260 nM.

As for `CC1(C)[C@H]2CC=C(C[N+](C)(C)Cc3ccc(-c4cccc(Br)c4)cc3)[C@@H]1C2`, the affinity in assay [1] corresponds to a Ki of 200 nM. For the same compound, in assay [2], the Ratio was 0.08.

In assay [1], `CC1(C)[C@H]2CC[C@@H](C[N+](C)(C)Cc3ccc(-c4cccc(Cl)c4)cc3)[C@@H]1C2` showed a Ki of 501 nM. Moreover, the Ratio in assay [2] came out at 0.07.

`CC1(C)[C@H]2CC=C(C[N+](C)(C)Cc3ccccc3)[C@@H]1C2` had a Ki in assay [1] of 2510 nM. Besides, the Ratio in assay [2] came out at 0.04.

In turn, `CC1(C)[C@H]2CC=C(C[N+](C)(C)Cc3ccc(-c4cccc(Cl)c4)c(Cl)c3)[C@@H]1C2` showed a Ki in assay [1] of 501 nM. The Ratio in assay [2] came out at 0.03.

On to `CC1(C)[C@H]2CC=C(C[N+](C)(C)Cc3ccc(-c4ccccc4O)cc3)[C@@H]1C2`, for which the Ki in assay [1] is 2000 nM. In assay [2], the Ratio is 0.07.

For the compound `CC1(C)[C@H]2CC=C(C[N+](C)(C)Cc3ccc(-c4ccccc4Cl)c(Cl)c3)[C@@H]1C2`, in assay [1], the Ki is 200 nM. In assay [2], the Ratio stood at 0.3. The same compound gave an EC50 in assay [3] of 794 nM.
